Reference: ChEMBL document CHEMBL1121446, “Quantitative structure-pharmacokinetic relationships derived on antibacterial sulfonamides in rats and its comparison to quantitative structure-activity relationships” (J Med Chem, 1980)

Assays:
[1] = Overall elimination rate in rat; type: ADME, organism-based; conditions: in vivo, read-out: ke (converted)
How it was run: (§1)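 Male Sprague-Dawley rats received the SA sodium salt, 50 mg/kg, into the tail vein within 1 min. Tail-artery blood was sampled over time and plasma separated by centrifugation. Unmetabolized and total SA were assayed by modified Bratton-Marshall before and after hydrolysis of N4 metabolites. ke (or kC,U for unchanged drug) was obtained by computer fitting to a one-compartment model. Vc = dose / extrapolated initial plasma concentration.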

[2] = Half life in rat; type: ADME, organism-based; conditions: in vivo; how it was run: as §1
Rattus norvegicus [3] = species: Rattus norvegicus; experiment: Apparent volume of distribution was determined in rat; type: ADME, organism-based; conditions: in vivo; how it was run: as §1
[4] = Total clearance from the body in rat; type: ADME, organism-based; conditions: in vivo, read-out: ClT
Rattus norvegicus [5] = species: Rattus norvegicus; experiment: Affinity for protein binding expressed as association constant in fresh rat serum; type: ADME, organism-based
How it was run: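 Sulfapyridines added to freshly prepared rat serum at 100-600 µmol/L in 100 µmol/L steps. Samples ultracentrifuged 10 h at 45000 rpm (g = 150000), 37 °C. Unbound drug in the top protein-free layer measured photometrically by Bratton-Marshall. Total drug measured before centrifugation, with controls correcting for sedimentation of unbound drug. Bound = total − free; Kassoc from a Scatchard plot.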

[6] = Acid dissociation constant; type: ADME
How it was run: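 pKa of the sulfapyridine acidic NH measured spectrophotometrically.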

Rattus norvegicus [7] = species: Rattus norvegicus; experiment: Metabolic clearance from the body in rat; type: ADME, organism-based; conditions: in vivo
How it was run: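 Metabolic clearance calculated as total clearance minus renal clearance. Plasma levels were measured before and after hydrolysis of N4-acetyl metabolites.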

[8] = First order rate of elimination of unchanged drug in rat; type: ADME, organism-based; conditions: in vivo, read-out: kC,U (converted); how it was run: as §1
[9] = Renal clearance from the body in rat; type: ADME, organism-based, Kidney; conditions: in vivo, read-out: CL_renal
How it was run: (§2)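 Drug solutions were infused into rats at 1.9 mL/h, with plasma and urine concentrations measured simultaneously over time. Clearance = urine concentration × urine volume per minute / plasma concentration. Inulin and PAH clearances were also determined. Urine pH was set with NH4Cl (pH 5-6) or NaHCO3 (pH 7.8), compared with normal pH 6.8.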

[10] = Half life was determined; type: ADME; conditions: rat
[11] = Renal clearance from the body; type: ADME, organism-based, Kidney; conditions: in vivo; read-out: CL_renal; how it was run: as §2

Compound | k el [1] | half-life [2] | Vc (Rattus norvegicus [3]) | clearance [4] | K ass (Rattus norvegicus [5]) | pKa [6] | ClM (Rattus norvegicus [7]) | k el [8] | CL renal [9] | half-life [10] | CL renal [11]
Cc1cc(Br)cnc1NS(=O)(=O)c1ccc(N)cc1 | 2.36e-05 s⁻¹ | 8.15 h | 142.6 mL | 0.2 mL/min | 5888 l M-1 | 7.19 |  |  |  |  | 
N#Cc1cccnc1NS(=O)(=O)c1ccc(N)cc1 | 0.000133 s⁻¹ | 1.44 h | 96.7 mL | 0.77 mL/min | 1820 l M-1 | 5.25 |  |  |  |  | 
Cc1cc(Cl)cnc1NS(=O)(=O)c1ccc(N)cc1 | 2.36e-05 s⁻¹ | 8.15 h | 137.9 mL | 0.195 mL/min |  | 7.26 |  |  |  |  | 
Nc1ccc(S(=O)(=O)Nc2ncc(Br)cc2Br)cc1 | 8.89e-06 s⁻¹ | 21.6 h | 90.3 mL | 0.048 mL/min | 13800 l M-1 | 5.78 | 0.02 mL/min | 5.56e-06 s⁻¹ |  |  | 0.03 mL/min
CCOc1cccnc1NS(=O)(=O)c1ccc(N)cc1 | 0.000138 s⁻¹ | 1.4 h | 98.3 mL | 0.81 mL/min | 4169 l M-1 | 8.2 |  |  |  |  | 
Cc1cc(C)nc(NS(=O)(=O)c2ccc(N)cc2)c1 | 0.00016 s⁻¹ | 1.2 h | 183 mL | 1.76 mL/min | 5495 l M-1 | 9.54 | 0.48 mL/min | 0.000117 s⁻¹ | 1.28 mL/min |  | 
Nc1ccc(S(=O)(=O)Nc2ncccc2Cl)cc1 | 2.22e-05 s⁻¹ | 8.66 h | 147.5 mL | 0.2 mL/min | 13441 l M-1 | 6.8 |  |  |  |  | 
Nc1ccc(S(=O)(=O)Nc2ncc(Cl)cc2Cl)cc1 | 8.89e-06 s⁻¹ | 21.6 h | 99.2 mL | 0.05 mL/min | 12706 l M-1 | 5.98 | 0.03 mL/min | 8.33e-06 s⁻¹ | 0.05 mL/min |  | 
Cc1cnc(NS(=O)(=O)c2ccc(N)cc2)c(C#N)c1 | 8.83e-05 s⁻¹ | 2.18 h | 89.7 mL | 0.47 mL/min | 10965 l M-1 | 5.35 |  |  |  |  | 
COc1cccnc1NS(=O)(=O)c1ccc(N)cc1 | 0.000151 s⁻¹ | 1.27 h | 100.3 mL | 0.91 mL/min | 2399 l M-1 | 8.07 |  |  |  |  | 

The remaining lines, values ahead:

k el [1] | half-life [2] | Vc (Rattus norvegicus [3]) | clearance [4] | K ass (Rattus norvegicus [5]) | pKa [6] | ClM (Rattus norvegicus [7]) | k el [8] | CL renal [9] | half-life [10] | CL renal [11] | Compound
0.000161 s⁻¹ | 1.19 h | 142.8 mL | 1.38 mL/min | 6606 l M-1 | 9.01 |  |  |  |  |  | Cc1ccnc(NS(=O)(=O)c2ccc(N)cc2)c1
9.25e-05 s⁻¹ | 2.08 h | 111.2 mL | 0.62 mL/min | 8511 l M-1 | 9.21 | 0.19 mL/min | 6.39e-05 s⁻¹ | 0.43 mL/min |  |  | CN(C)c1ccc(NS(=O)(=O)c2ccc(N)cc2)nc1
7.78e-06 s⁻¹ | 24.8 h | 247.1 mL | 0.116 mL/min |  | 6.98 | 0.07 mL/min | 2.78e-06 s⁻¹ | 0.04 mL/min |  |  | Nc1ccc(S(=O)(=O)Nc2ccc(Br)cn2)cc1
0.000102 s⁻¹ |  | 168.6 mL | 1.04 mL/min | 5129 l M-1 | 9.2 |  |  |  | 1.88 h |  | Cc1cccc(NS(=O)(=O)c2ccc(N)cc2)n1
8.17e-05 s⁻¹ | 2.36 h | 234 mL | 1.15 mL/min | 9183 l M-1 | 8.95 |  |  |  |  |  | Cc1ccc(NS(=O)(=O)c2ccc(N)cc2)nc1
0.000131 s⁻¹ | 1.47 h | 229 mL | 1.79 mL/min | 4592 l M-1 | 8.54 | 0.46 mL/min | 9.72e-05 s⁻¹ | 1.33 mL/min |  |  | Nc1ccc(S(=O)(=O)Nc2ccccn2)cc1 [SULFAPYRIDINE]
0.000149 s⁻¹ | 1.29 h | 131 mL | 1.17 mL/min | 1622 l M-1 | 8.74 |  |  |  |  |  | Cc1cccnc1NS(=O)(=O)c1ccc(N)cc1
1.17e-05 s⁻¹ | 16.5 h | 192.8 mL | 0.135 mL/min | 20417 l M-1 | 5.56 |  |  |  |  |  | Nc1ccc(S(=O)(=O)Nc2ccc([N+](=O)[O-])cn2)cc1
8.89e-06 s⁻¹ | 21.6 h | 185.5 mL | 0.099 mL/min | 25703 l M-1 | 7.04 | 0.04 mL/min | 5.56e-06 s⁻¹ | 0.06 mL/min |  |  | Nc1ccc(S(=O)(=O)Nc2ccc(Cl)cn2)cc1
